Screening results (PubChem)
Rows were chosen to be rich in hits. Some 0.99% of all compounds tested hit in one or more screens of this group.
STK33 inh – blocks human STK33 kinase activity; Q9BYT3; purified STK33, MBP phosphorylation, ADP-Glo luminescence; inhibition, % at 10 µM; 0.073% of 320,000 active;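 active = inhibition at or above 25%, using the most active replicate where run in duplicate; inactive = inhibition below 25%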
Arrestin-AP2 inh – blocks beta-arrestin peptide binding to AP2 adaptin | FITC-arrestin peptide / GST-AP2 beads, flow cytometry; AP2 beta2 appendage carries R879A mutation | inhibition, % at 10 µM | 0.31% of 340,000 active;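 active = inhibition above a set limit, near 3 SD of compounds lacking own fluorescence, cut at about 54% in these data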;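 also: plate controls were DMSO wells for no effect and 5 µM unlabelled arrestin peptide for full effect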
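System: GST-AP2 R879A glutathione beads | Also added: FITC-arrestin peptide, 50 nM | Times: 12 min plus 1 h, RT | Signal: Bead flow cytometry, FITC channel | Buffer or medium: PBS with 0.05% Tween 20 and 0.1% BSA | Read-out basis: Percent drop in bead-associated FITC signal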
Rin1 Abl inh – inhibitors of human Rin1-Abl protein interaction; P00519+Q13671; TR-FRET Rin1/Abl binding, biochemical; inhibition, % at 7.35 µM; 0.4% of 360,000 active; in the data active = inhibition above about 5%, passing the limit was not always enough
DYRK1A inh – inhibitors of rat Dyrk1A kinase; ADP-Glo luminescence, NFATc1 peptide; Q63470; 0.43% of 310,000 active; inhibition, % at 12.5 µM; AID 504441; in the data active = inhibition above about 50%;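 also: plate controls were vehicle with enzyme for no effect and no enzyme for full effect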
GSK3 alpha inh – inhibitors of human GSK-3 alpha kinase; P49840; ADP-Glo luminescence, 60 min; inhibition, % at 10 µM; 0.1% of 320,000 active; AID 2650;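 active = more than half of replicates show inhibition above 20%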;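 also: GST-tagged GSK-3 alpha with peptide substrate and 25 µM ATP; 0% = DMSO neutral wells and 100% = GW8510 positive control wells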
GSK3beta inhib – blocks human GSK3beta kinase activity | P49841 | GST-GSK3beta kinase, ADP-Glo luminescence, 60 min; stronger effect = lower value | activity score (negative = inhibition), % at 10 µM | 0.038% of 300,000 active | AID 2097;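 active = more than half of replicate wells score below -50%, meaning over 50% inhibition versus plate controls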;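 also: 0% = median DMSO wells and -100% = median GW8510 positive control wells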
Target sequence (P49841 whole entry, looked up): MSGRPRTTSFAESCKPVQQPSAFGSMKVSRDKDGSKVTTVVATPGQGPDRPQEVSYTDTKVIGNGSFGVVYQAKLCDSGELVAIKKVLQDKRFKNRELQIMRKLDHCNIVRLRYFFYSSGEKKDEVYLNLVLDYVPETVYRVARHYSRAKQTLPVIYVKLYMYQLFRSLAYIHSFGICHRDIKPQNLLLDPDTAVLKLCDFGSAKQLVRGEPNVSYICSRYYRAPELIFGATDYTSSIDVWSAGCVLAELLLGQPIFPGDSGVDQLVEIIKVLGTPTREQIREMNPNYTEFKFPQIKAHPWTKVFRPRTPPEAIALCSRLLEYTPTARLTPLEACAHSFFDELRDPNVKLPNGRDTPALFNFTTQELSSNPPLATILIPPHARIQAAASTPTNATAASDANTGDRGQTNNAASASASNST
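Test system – GST-tagged human GSK3beta kinase, cell-free · Incubation – 60 min enzyme reaction, room temperature · Signal – ADP-Glo luminescence · Also added – peptide substrate and ATP at 25 µM · Controls – DMSO neutral wells and GW8510 at 20 µM as positive · Buffer or medium – Tris/MgCl2 kinase buffer · Measure – Luminescence-derived activity versus plate DMSO and GW8510 wells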
Rin1-Abl confirm – Rin1-Abl interaction inhibition confirmation. AID 602124. inhibition, % at 7.35 µM. TR-FRET Rin1-Abl binding, purified proteins. 49% of 1,300 active. shares compounds with Rin1 Abl inh
GFP quench – GFP fluorescence interference artifact; shares compounds with Rin1 Abl inh; inhibitors/quenchers counterscreen; 8.5% of 1,300 active; inhibition, % at 6.75 µM;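 also: ABL1-eGFP fusion protein alone without its partner RIN1-SBP; 0% = protein with vehicle and 100% = wells lacking protein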
GFP quench DR – counter-screen for Rin1-Abl inhibitors: GFP quenchers, dose response; shares compounds with Rin1 Abl inh; GFP fluorescence interference/quenching counterscreen; IC50, µM; 230 tested, under 10 active; call rule not given here;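 also: ABL1-eGFP fusion protein alone without its RIN1 binding partner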
* = called active by the depositor. Rule as the data show it, unless noted: active = inhibition above about 6.5%; inactive = the rest.

`O=C1N(c2cccc(Cl)c2)C(c2ccc(Cl)cc2)N2CCCN12` (configuration not stated) gave STK33 inh -1, Arrestin-AP2 inh 1, Rin1 Abl inh 11*, DYRK1A inh -3, GSK3 alpha inh -1, GSK3beta inhib -4, Rin1-Abl confirm 18*, GFP quench -2 and GFP quench DR >68.
For COC1(OC)N=C(N)C2(C#N)C(c3ccc(F)cc3)C12C#N (configuration not stated) the results were STK33 inh -2, Arrestin-AP2 inh 14, Rin1 Abl inh -1, DYRK1A inh 13, GSK3 alpha inh 1 and GSK3beta inhib 1.
COc1ccc(S(=O)(=O)c2ccc(O)cc2)cc1 was read as STK33 inh 0, Arrestin-AP2 inh -14, Rin1 Abl inh 3, DYRK1A inh -6, GSK3 alpha inh -1 and GSK3beta inhib 3.
COc1ccccc1CN1CC(C(=O)NCc2cccc(Cl)c2)CCC1=O (configuration not stated) was read as STK33 inh 1, Arrestin-AP2 inh 13, Rin1 Abl inh -6, DYRK1A inh -7, GSK3 alpha inh -2 and GSK3beta inhib 0.
For CC(Oc1ccccc1)C(=O)Nc1nc(-c2ccccn2)cs1 (configuration not stated) the results were Arrestin-AP2 inh 25, Rin1 Abl inh 4 and DYRK1A inh 1.
Screening Cn1c(=O)c2c(nc(SCCCC#N)n2Cc2c(F)cccc2Cl)n(C)c1=O returned STK33 inh -1, Arrestin-AP2 inh 7, Rin1 Abl inh 7.2*, DYRK1A inh -2, GSK3 alpha inh -1, GSK3beta inhib 0, Rin1-Abl confirm 9.2* and GFP quench -1.
O=C(NCc1nnnn1-c1ccc(F)cc1)c1ccc([N+](=O)[O-])o1 was read as STK33 inh -1, Arrestin-AP2 inh -12, Rin1 Abl inh 3, DYRK1A inh 17, GSK3 alpha inh 1 and GSK3beta inhib 2.
O=C(NCc1cccc(Cl)c1)c1ccc2ccccc2n1 was read as STK33 inh 2, Arrestin-AP2 inh 9, Rin1 Abl inh 0, DYRK1A inh 27, GSK3 alpha inh -1 and GSK3beta inhib -2.
`Nc1c(N(Cc2ccccc2)C(=O)CCc2ccccc2)c(=O)[nH]c(=O)n1Cc1ccccc1` gave STK33 inh 0, Arrestin-AP2 inh 15, Rin1 Abl inh 9.8*, DYRK1A inh -4, GSK3 alpha inh 12, Rin1-Abl confirm -1 and GFP quench 1.
`O=C(N[C@H]1c2ccccc2C[C@H]1O)[C@H]1O[C@@H](n2ccc(=O)[nH]c2=O)[C@H](O)[C@@H]1O` gave Rin1 Abl inh 4.
For COc1cc(NS(=O)(=O)c2ccc(NC(=S)NC(=O)c3ccc(F)cc3)cc2)nc(OC)n1 the results were STK33 inh 0, Arrestin-AP2 inh -6, Rin1 Abl inh 3, DYRK1A inh 34, GSK3 alpha inh -3 and GSK3beta inhib 3.
Screening Cc1sc2ncnc(N3CCC(C(=O)Nc4ccc(OC(F)F)c(Cl)c4)CC3)c2c1C returned STK33 inh -1, Arrestin-AP2 inh -3, Rin1 Abl inh -2, DYRK1A inh 2 and GSK3 alpha inh 0.
For CCCCN(C)C(=O)c1ccc(Nc2nc(C(N)Cc3ccc(C(F)(F)F)cc3)cs2)nc1 (configuration not stated) the results were Rin1 Abl inh 8.1*, Rin1-Abl confirm 5 and GFP quench -1.
For COc1ccc(CC(=O)Nc2ccc(S(=O)(=O)N3CCCCC3)cc2)cc1OC the results were STK33 inh 0, Arrestin-AP2 inh 10, Rin1 Abl inh 10*, DYRK1A inh 3, GSK3 alpha inh -3, GSK3beta inhib 0, Rin1-Abl confirm 6.7* and GFP quench -1.
